From ChEMBL document CHEMBL3352117, “Piperazine and piperidine carboxamides and carbamates as inhibitors of fatty acid amide hydrolase (FAAH) and monoacylglycerol lipase (MAGL)” (Bioorg Med Chem, 2014)

How the values were obtained:
[1] = target: T1, Monoglyceride lipase (Homo sapiens) (UniProt Q99685); experiment: Inhibition of human recombinant MAGL expressed in HEK293 cells using 2-AG as substrate assessed as remaining activity at 10 uM
T1 sequence (whole entry): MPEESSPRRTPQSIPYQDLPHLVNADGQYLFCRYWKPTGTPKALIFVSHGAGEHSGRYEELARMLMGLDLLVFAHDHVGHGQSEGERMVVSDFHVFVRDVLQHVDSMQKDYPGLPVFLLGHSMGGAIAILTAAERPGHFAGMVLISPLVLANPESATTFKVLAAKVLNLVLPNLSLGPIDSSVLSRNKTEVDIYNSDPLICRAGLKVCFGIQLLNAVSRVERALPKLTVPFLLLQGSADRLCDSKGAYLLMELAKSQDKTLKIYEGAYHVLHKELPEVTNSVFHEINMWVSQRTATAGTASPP
Procedure, shortened: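 Lysates of HEK293 cells transiently overexpressing human MAGL, 2.5 ug protein per incubation, with 50 uM 2-AG substrate. Test compound at 10 uM. Remaining activity expressed as % of control, given as range, n = 2.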

[2] = target: T2, Fatty-acid amide hydrolase 1 (Homo sapiens) (UniProt O00519); experiment: Inhibition of human recombinant FAAH expressed in COS7 cells using anandamide as substrate assessed as remaining activity at 10 uM; type: cell-based; settings: COS-7
T2 sequence (whole entry): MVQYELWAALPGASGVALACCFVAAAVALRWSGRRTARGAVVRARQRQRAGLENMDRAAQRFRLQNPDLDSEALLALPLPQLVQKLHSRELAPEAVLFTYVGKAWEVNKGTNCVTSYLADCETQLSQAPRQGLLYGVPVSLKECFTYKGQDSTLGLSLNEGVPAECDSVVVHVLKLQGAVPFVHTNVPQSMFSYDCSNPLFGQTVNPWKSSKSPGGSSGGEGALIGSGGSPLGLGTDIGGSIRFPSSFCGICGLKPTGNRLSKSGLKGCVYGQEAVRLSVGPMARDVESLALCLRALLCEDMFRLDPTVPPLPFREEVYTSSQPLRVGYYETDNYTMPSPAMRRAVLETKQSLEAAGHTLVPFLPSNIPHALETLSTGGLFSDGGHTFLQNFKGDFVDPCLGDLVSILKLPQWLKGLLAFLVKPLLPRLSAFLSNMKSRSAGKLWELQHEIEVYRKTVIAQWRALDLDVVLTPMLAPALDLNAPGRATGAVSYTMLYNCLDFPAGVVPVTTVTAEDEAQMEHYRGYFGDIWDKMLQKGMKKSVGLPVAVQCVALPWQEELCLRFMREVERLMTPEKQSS
Procedure, shortened: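 Membranes of COS-7 cells transiently overexpressing human FAAH, 1 ug protein per incubation, with 20 uM anandamide substrate including 10 nM 3H-anandamide tracer. Test compound at 10 uM. Remaining activity expressed as % of control, given as range, n = 2.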

Monoglyceride lipase = target: T3, Monoglyceride lipase (Homo sapiens, UniProt Q99685); experiment: Inhibition of human recombinant MAGL expressed in HEK293 cells using 2-AG as substrate; type: cell-based
T3 sequence (Q99685 whole entry): T1 sequence (whole entry)
Procedure, shortened: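 Lysates of HEK293 cells transiently overexpressing human recombinant MAGL, 2.5 ug protein per incubation. 2-AG substrate at 50 uM.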

[3] = target: T4, Fatty-acid amide hydrolase 1 (Homo sapiens, UniProt O00519); experiment: Inhibition of human recombinant FAAH expressed in COS7 cells using anandamide as substrate; type: cell-based, COS-7
T4 sequence (O00519 whole entry): T2 sequence (whole entry)
Procedure, shortened: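 Membranes of COS-7 cells transiently overexpressing human recombinant FAAH, 1 ug protein per incubation. Anandamide substrate at 20 uM, including 10 nM 3H-anandamide tracer (specific activity 60 […]/mmol).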

Homo sapiens = species: Homo sapiens; experiment: Selectivity ratio of IC50 for human recombinant FAAH to IC50 for human recombinant MAGL

Activity [1] [%] | Activity [2] [%] | IC50 (Monoglyceride lipase; read-out: IC50) [nM] | IC50 ([3]; read-out: IC50) [nM] | IC50 ([3]; read-out: pIC50 (converted)) [nM] | Ratio IC50 (Homo sapiens) | IC50 (Monoglyceride lipase; read-out: pIC50 (converted)) [nM] | Compound
96 | 86 | – | – | – | – | – | O=C(Nc1ccc(C(F)(F)F)cc1)N1CCN(C(c2ccccc2)c2ccccc2)CC1
– | – | 7.8 | 89 | 89.1 | 10 | – | O=C(N1CCN(Cc2cccc(Oc3ccccc3)c2)CC1)n1nnc2ccccc21
– | – | 275 | 11 | 11.2 | – | – | O=C(N1CCN(c2ccccc2)CC1)n1nnc2cccnc21
101 | 87 | – | – | – | – | – | O=C(Nc1cccnc1)N1CCN(C(c2ccccc2)c2ccccc2)CC1
58 | 84 | – | – | – | – | – | O=C(Nc1ccc([N+](=O)[O-])cc1)N1CCN(C(c2ccccc2)c2ccccc2)CC1
– | – | 0.9 | 282 | 282 | – | – | O=C(N1CCN(C(c2ccc(F)cc2)c2ccc(F)cc2)CC1)n1cncn1
– | – | 132 | 6 | 6.03 | – | – | O=C(N1CCN(c2ccccc2)CC1)n1cncn1
62 | 88 | – | – | – | – | – | O=C(Nc1ccccc1)N1CCN(C(c2ccccc2)c2ccccc2)CC1
– | – | 70 | 708 | 708 | – | – | O=C(N1CCN(Cc2ccc(Oc3ccccc3)cc2)CC1)n1nnc2ccccc21
– | 76 | 74 | – | – | – | – | O=C(OC(C(F)(F)F)C(F)(F)F)N1CCN(Cc2cccc(Oc3ccccc3)c2)CC1
– | – | 0.6 | 2.7 | 2.69 | 4.5 | – | O=C(N1CCN(Cc2cccc(Oc3ccccc3)c2)CC1)n1cncn1
– | – | 1.3 | 452 | 447 | – | – | O=C(N1CCN(C(c2ccccc2)c2ccccc2)CC1)n1cncn1
89 | 90 | – | – | – | – | – | O=C(OCC(Cl)(Cl)Cl)N1CCC(C(O)(c2ccc3c(c2)OCO3)c2ccc3c(c2)OCO3)CC1
98 | – | – | 3020 | 3020 | – | – | O=C(Nc1ccccc1)N1CCN(Cc2cccc(Oc3ccccc3)c2)CC1
92 | 92 | – | – | – | – | – | O=C(OCc1ccccc1)N1CCC(C(O)(c2ccc3c(c2)OCO3)c2ccc3c(c2)OCO3)CC1
51 | – | – | 2300 | 2290 | – | – | O=C(N1CCN(C(c2ccccc2)c2ccccc2)CC1)n1ccnc1
94 | 87 | – | – | – | – | – | O=C(Nc1ccccn1)N1CCN(C(c2ccccc2)c2ccccc2)CC1
– | – | 2840 | 15 | 15.5 | – | – | O=C(N1CCN(Cc2cccc(Oc3ccccc3)c2)CC1)n1ccnc1
– | – | 1660 | 141 | 141 | – | – | CCOC(=O)N1CCN(C(=O)n2cncn2)CC1
102 | 98 | – | – | – | – | – | O=C(Nc1ccc([N+](=O)[O-])cc1)N1CCN(Cc2cccc(Oc3ccccc3)c2)CC1
92 | 84 | – | – | – | – | – | CCCCc1ccc(NC(=O)N2CCN(C(c3ccccc3)c3ccccc3)CC2)cc1
– | – | – | 1620 | 1620 | 2320 | 0.692 | O=C(N1CCC(C(O)(c2ccc3c(c2)OCO3)c2ccc3c(c2)OCO3)CC1)n1cncn1
93 | 62 | – | – | – | – | – | O=C(N1CCN(C(c2ccccc2)c2ccccc2)CC1)n1cnc(-c2ccccc2)c1
– | – | 1910 | 231 | 229 | – | – | CCOC(=O)N1CCN(C(=O)n2nnc3cccnc32)CC1
78 | 56 | – | – | – | – | – | COc1ccc(NC(=O)N2CCN(Cc3cccc(Oc4ccccc4)c3)CC2)cc1
86 | 89 | – | – | – | – | – | COc1ccc(NC(=O)N2CCN(C(c3ccccc3)c3ccccc3)CC2)cc1
85 | 89 | – | – | – | – | – | O=C(Oc1ccc([N+](=O)[O-])cc1)N1CCC(=C(c2ccc3c(c2)OCO3)c2ccc3c(c2)OCO3)CC1
– | – | 5.5 | 23 | 22.9 | 4 | – | O=C(N1CCN(Cc2cccc(Oc3ccccc3)c2)CC1)n1nnc2cccnc21
– | – | 1.7 | 971 | 977 | – | – | O=C(N1CCN(C(c2ccccc2)c2ccccc2)CC1)n1nnc2cccnc21
– | – | 660 | 3.4 | 17.4 | – | – | O=C(N1CCN(Cc2ccc(Oc3ccccc3)cc2)CC1)n1ccnc1

Compound | Activity [1] [%] | Activity [2] [%] | IC50 (Monoglyceride lipase; read-out: IC50) [nM] | IC50 ([3]; read-out: IC50) [nM] | IC50 ([3]; read-out: pIC50 (converted)) [nM] | Ratio IC50 (Homo sapiens) | IC50 (Monoglyceride lipase; read-out: pIC50 (converted)) [nM]
O=C(Oc1ccc([N+](=O)[O-])cc1)N1CCN(C(c2ccccc2)c2ccccc2)CC1 | – | 86 | 257 | – | – | – | –
O=C(Oc1ccc([N+](=O)[O-])cc1)N1CCC(C(c2ccc3c(c2)OCO3)c2ccc3c(c2)OCO3)CC1 | – | 88 | 42 | – | – | – | –
O=C(N1CCC(C(c2ccc3c(c2)OCO3)c2ccc3c(c2)OCO3)CC1)n1cncn1 | – | – | 0.4 | 4800 | 4790 | > 13000 | –
O=C(Oc1ccc([N+](=O)[O-])cc1)N1CCN(Cc2ccc(Oc3ccccc3)cc2)CC1 | – | 43 | 1100 | – | – | – | –
O=C(Oc1ccc([N+](=O)[O-])cc1)N1CCN(C(c2ccc(F)cc2)c2ccc(F)cc2)CC1 | – | 85 | 347 | – | – | – | –
